# Assay outcomes: PubChem, Johns Hopkins Ion Channel Center
# KCNK9 inh – KCNK9 potassium channel inhibitors, primary screen, HEK293 cells, thallium flux; Potassium channel subfamily K member 9 (Homo sapiens), Q9NPC2; FluxOR thallium flux fluorescence; hits give low values; B-score at 10 µM; 1.2% of 310,000 active;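 active means ratio B-score over 3 SD below the library mean, with starting fluorescence within 5 SD of its mean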;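 further: negative B-score means less thallium flux so channel inhibition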
# KCNQ1 inh – inhibitors of human KCNQ1 channel, primary screen, cell-based, thallium flux, high-throughput | 1.3% of 310,000 active | Potassium voltage-gated channel subfamily KQT member 1 (Homo sapiens), P51787 | CHO-K1 KCNQ1, FluxOR thallium flux fluorescence; hits give high values | B-score at 10 µM;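 active means compounds whose thallium flux B-score, printed positive for inhibition, exceeds three library SD while starting fluorescence stays within three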;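 further: channel opened by potassium depolarization with thallium stimulus after 20 min compound exposure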
# hERG protect – hERG rescue from dofetilide block, primary screen, cell-based, CHO-hERG, FluxOR thallium flux, dofetilide IC70 | dofetilide IC70 present | AID 1511, 2009 | 0.51% of 310,000 active | activation (rescue from dofetilide block), less the hit threshold, % at 10 µM | Voltage-gated inwardly rectifying potassium channel KCNH2 (Homo sapiens), Q12809;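 active means activation above the mean of controls blocked by dofetilide plus 5 SD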;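 further: thallium influx through hERG after potassium depolarization seen as dye fluorescence rise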
# Kir21 block – inhibitors of mouse Kir2.1 inward-rectifier potassium channel; AID 1672, 2009; HEK293-Kir2.1, FluxOR thallium flux fluorescence; hits give low values; 0.85% of 310,000 active; Inward rectifier potassium channel 2 (Mus musculus), P35561; B-score at 10 µM;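 active means fluorescence ratio B-score at or below minus 3 SD of library scores, with starting-brightness B-score within 2 SD, cut at about -4.2 in these data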;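 further: channel flux triggered by added potassium and thallium sulfate stimulus; B-score of peak minus minimum fluorescence over baseline after thallium stimulus; more negative B-score means stronger Kir2.1 block with less thallium influx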
# Target sequence (P35561 whole entry, looked up): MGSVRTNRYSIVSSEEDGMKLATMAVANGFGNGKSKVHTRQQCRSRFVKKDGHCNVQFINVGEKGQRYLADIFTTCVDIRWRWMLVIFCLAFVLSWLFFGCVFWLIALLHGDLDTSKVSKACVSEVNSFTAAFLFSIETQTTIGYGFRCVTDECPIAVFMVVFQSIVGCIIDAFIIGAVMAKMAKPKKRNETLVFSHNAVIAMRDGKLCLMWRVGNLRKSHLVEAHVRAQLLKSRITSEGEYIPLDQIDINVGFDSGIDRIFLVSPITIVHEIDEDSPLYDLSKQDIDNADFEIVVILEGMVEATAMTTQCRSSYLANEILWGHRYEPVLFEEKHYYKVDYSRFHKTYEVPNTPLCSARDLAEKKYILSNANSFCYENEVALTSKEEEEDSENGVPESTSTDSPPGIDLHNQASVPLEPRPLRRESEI
# KCNK3 inh – human KCNK3 channel inhibitors, primary screen, CHO cells, FluxOR thallium flux, B-score. FluxOR fluorescence; hits give low values. B-score at 10 µM. 0.84% of 340,000 active. AID 602410, 2012;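 active means B-score under library mean minus 4 SD, starting fluorescence ratio at most library mean plus 5 SD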;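 further: more negative B-score means stronger inhibition of thallium flux through KCNK3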
# KCNQ1 pot – potentiators or activators of KCNQ1 channel, primary screen, cell-based, thallium flux, high-throughput; Potassium voltage-gated channel subfamily KQT member 1 (Homo sapiens), P51787; CHO-K1 KCNQ1, thallium flux FluxOR fluorescence; hits give high values; B-score at 10 µM; 0.35% of 310,000 active;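 active means fluorescence ratio B-score, a plate-corrected score, at least three library SD, with initial intensity B-score within 5 SD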
#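 Doses: Single concentration per compound, DMSO matched to controls | Test system: KCNQ1-transfected CHO-K1 cells | Timing: 90 min dye loading and 20 min compound exposure, both at room temperature | Measured by: Kinetic FluxOR thallium fluorescence, 10-s 1-Hz baseline, 110-s post-stimulus read | Medium: Assay buffer with matched DMSO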
# KCNQ1 block val – KCNQ1 potassium channel inhibitors, confirmation, cell-based, Tl flux, duplicate | shares compounds with KCNQ1 inh | KCNQ1 cell line, FluxOR thallium flux fluorescence | inhibition, % at 10 µM | 93% of 1,600 active;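 active means primary screen active, with duplicate mean exceeding buffer control mean plus 3 SD of buffer wells, cut at about 28% in these data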;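 further: 0% = buffer control ratio and 100% = XE991 inhibitor control ratio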
# CHO Tl flux – thallium flux effects in parental CHO cells, counter-screen for KCNQ1 inhibitor project, cell-based, Tl flux | AID 588366, 2011 | fluorescence ratio (Tl flux) at 10 µM | shares compounds with KCNQ1 inh | parental CHO-K1, FluxOR thallium flux fluorescence ratio; hits give low values; zero means no signal rise above baseline | 21% of 1,600 active;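 active means mean of duplicate thallium-flux fluorescence ratios in parental host cells more than 5 SD below the buffer control mean, cut at about 0.38 in these data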;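 further: ratio is peak minus minimum fluorescence divided by baseline fluorescence; actives read low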
# KCNQ1 ephys val – KCNQ1 channel inhibitors, confirmation, orthogonal assay, cell-based, automated electrophysiology; AID 624120, 2012; KCNQ1-CHO cells, automated patch clamp current; 20% of 490 active; shares compounds with KCNQ1 inh; calls only at 10 µM;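 active means KCNQ1 current drop exceeding 3 SD of negative control wells, seen in both duplicate runs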;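 further: steady state current during a 2 s step from -80 to +40 mV; negative values mean current inhibition and positive values mean potentiation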
# KCNQ2 inh – KCNQ2 channel inhibition, selectivity assay for KCNQ1 inhibitor project, cell-based | inhibition, % at 10 µM | KCNQ2 cells, FluxOR thallium flux fluorescence | 71% of 1,600 active | shares compounds with KCNQ1 inh;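 active means mean percent inhibition of the KCNQ2 thallium signal more than 5 SD above the buffer-only control wells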;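 further: KCNQ2 expressed in CHO cells; 0% = buffer control wells and 100% = XE-991 inhibitor control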
# KCNQ1 KCNE1 spec – KCNQ1/KCNE1 channel inhibition, selectivity assay for KCNQ1 inhibitor project, CHO-K1 cells, thallium flux, FluxOR; shares compounds with KCNQ1 inh; FluxOR thallium flux fluorescence; inhibition, % at 10 µM; 77% of 1,600 active; AID 652147, 2013;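 active means mean percent inhibition of duplicate wells above the buffer-only control mean plus 3 SD of those controls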;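 further: 0% = buffer only wells and 100% = XE-991 inhibitor control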
# Active calls of the source: *; i = inactive; nt = no result shown; + = active, no number. Compounds with a hit are over-represented: about 3.8% of the library has one in this group of screens.
SMILES,KCNK9 inh,KCNQ1 inh,hERG protect,Kir21 block,KCNK3 inh,KCNQ1 pot,KCNQ1 block val,CHO Tl flux,KCNQ2 inh,KCNQ1 KCNE1 spec,others
COc1cccc(-c2cc3nc(-c4ccccc4)cc(N4CCCC(O)C4)n3n2)c1 (configuration not stated),i,9*,-20,0.83,i,i,85*,0.44,134%*,182%*,
CCCCSc1nnc(CCNC(=O)OC(C)(C)C)o1,i,i,-2,0.35,i,i,nt,nt,nt,nt,
CC1CCCC(C)N1C(=O)COC(=O)c1ccccc1O (configuration not stated),nt,nt,nt,nt,i,nt,nt,nt,nt,nt,
COc1ccc(NS(=O)(=O)c2ccc(-c3cnc(C4CC4)o3)cc2)cc1OC,i,8*,-14,-0.62,i,i,86*,0.47,83%*,i,
COC(=O)c1cccc(NC(=O)Nc2ccc(Cl)cc2)c1,i,7*,-8,0.5,i,i,44*,0.55,i,i,
Cn1c(=O)c2[nH]c(-c3ccccc3)c(O)c2n(C)c1=O,i,7*,-11,-2.3,i,i,45*,0.39,i,91%*,
Clc1ccc(-c2csc(N3CCCCCC3)n2)cc1,i,8*,-2,-0.94,i,i,123*,0.51,81%*,140%*,KCNQ1 ephys val=i
CC(C)(C)N=Cc1c(O)ccc2oc3c(c12)CCCC3,-7.9*,9*,-16,-4.3,i,i,0,0.46,60%*,i,
CCc1c(C)nc2nc(SCc3ccccc3Cl)[nH]n2c1=O,i,9*,-12,-1,i,i,85*,0.48,69%*,34%*,
CCNC(=O)CSC1=N/C(=C\c2ccc(O)c(OCC)c2)C(=O)N1c1ccc(OC(F)F)cc1,i,i,-10,-0.2,i,i,nt,nt,nt,nt,
CCOC(=O)c1c(C)nc(C(Cl)(Cl)Cl)nc1N,i,8*,-14,-1.2,i,i,86*,0.43,i,88%*,
Cc1cc(NC(=O)COC(=O)c2cnccn2)ccc1Br,nt,nt,nt,nt,i,nt,nt,nt,nt,nt,
CCOC(=O)c1cc(-c2ccccc2)sc1NC(=O)CC(C)C,i,6*,-8,-0.52,i,i,100*,0.35*,127%*,116%*,
CC(C)(C)OC(=O)N1CCCC(C(=O)CC#N)C1 (configuration not stated),i,9*,-11,-0.36,i,i,96*,0.49,109%*,188%*,KCNQ1 ephys val=i
Cc1ccccc1CN1C[C@@H]2C[C@@H](c3cn[nH]c3-c3ccc(F)cc3)N3CCC[C@@]23C1=O,i,i,-13,0.5,i,i,nt,nt,nt,nt,
O=C(Nc1cccc(Cl)c1)Nc1ccon1,i,7*,-10,2.6,i,i,54*,0.54,i,i,
COc1ccc(N(C(=O)Nc2ccc(Cl)cc2)C2=NCCC2)cc1,i,12*,-10,0.84,i,i,130*,0.37*,132%*,200%*,
COc1ccc(-c2cc(C(=O)N3CCN(C(c4ccccc4)c4ccccc4)CC3)no2)cc1OC,i,i,-10,0.83,i,i,nt,nt,nt,nt,
CCCn1c(=N)n(CC(O)COc2ccc(C)cc2)c2ccccc21 (configuration not stated),i,i,-7,-3.9,i,i,nt,nt,nt,nt,
COc1cccc(C(=O)Nc2ccc(Cl)c(C(F)(F)F)c2)c1,i,9*,-15,-0.06,i,i,136*,0.37*,130%*,78%*,
CCc1ccc(C(O)(C(C)C)C(CN2CCOCC2)c2ccccc2)cc1 (configuration not stated),i,6*,-5,-1.3,i,i,65*,0.46,i,80%*,
FC(F)(F)c1ccccc1-n1ccnc1,nt,nt,nt,nt,i,nt,nt,nt,nt,nt,
O=C(COc1ccccc1F)N1CCCc2ccccc21,i,i,-7,1.9,i,i,nt,nt,nt,nt,
O=C(NC1CCCCC1)C(c1cccnc1)N(C(=O)c1ccc(Cl)nc1)C1CCCCC1 (configuration not stated),i,22*,-15,1.1,i,i,0,0.5,i,i,
O=C(CC1C(=O)N(c2ccccc2)C(=S)N1c1ccccc1)c1ccc(Br)cc1 (configuration not stated),i,6*,-15,-1.9,i,i,65*,0.44,97%*,68%*,
OCCCc1nc2n(n1)C(c1ccccc1)C=C(c1ccc(F)cc1)N2 (configuration not stated),i,i,-16,-0.92,i,i,nt,nt,nt,nt,
CCN(CC)CC(=O)Nc1sc(C)cc1C(=O)c1ccc(C)cc1,i,7*,-5,-1.2,i,i,118*,0.38,91%*,154%*,KCNQ1 ephys val=i
Cc1ccc(S(=O)(=O)NC(=O)c2cc(C)n(-c3ccccc3)c2C)cc1,i,i,-10,-0.37,i,i,nt,nt,nt,nt,
Fc1ccc(NC(=S)NCc2cccs2)cc1,i,6*,-7,0.01,i,i,0,0.52,i,48%*,
COc1ccc2oc(/C=C/N(C)C)c(C(=O)c3ccc(Cl)cc3)c2c1,i,6*,-15,-1,i,i,114*,0.35*,139%*,145%*,
